Screening results (PubChem BioAssay)
Many of the other results were omitted from the sample, so hits are more common in it than they were.
T cruzi growth-1 = T. cruzi proliferation inhibition | actives 5.9% (n = 77,000) | AID 624255 | inhibition, % at 8.34 µM | T. cruzi beta-gal in NIH3T3, GalScreen luminescence, 90 h;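 active means mean inhibition above about 93%, with at least 55% of replicates each passing it, limit read from the data, passing the limit was not always enough; inconclusive means only one of those two conditions holds; inactive means neither condition holds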
IDH1 R132H inh = inhibitors of human IDH1 R132H. inhibition, % at 10 µM. actives 0.18% (n = 70,000). IDH1 R132H reductase, diaphorase/resazurin fluorescence, 60 min. O75874; in the data active means inhibition above about 34%; inconclusive means no clear call, values can overlap the other calls; inactive means below about 11%;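 further: 0% = DMSO and 100% = no enzyme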
Target sequence (O75874 whole entry R132H): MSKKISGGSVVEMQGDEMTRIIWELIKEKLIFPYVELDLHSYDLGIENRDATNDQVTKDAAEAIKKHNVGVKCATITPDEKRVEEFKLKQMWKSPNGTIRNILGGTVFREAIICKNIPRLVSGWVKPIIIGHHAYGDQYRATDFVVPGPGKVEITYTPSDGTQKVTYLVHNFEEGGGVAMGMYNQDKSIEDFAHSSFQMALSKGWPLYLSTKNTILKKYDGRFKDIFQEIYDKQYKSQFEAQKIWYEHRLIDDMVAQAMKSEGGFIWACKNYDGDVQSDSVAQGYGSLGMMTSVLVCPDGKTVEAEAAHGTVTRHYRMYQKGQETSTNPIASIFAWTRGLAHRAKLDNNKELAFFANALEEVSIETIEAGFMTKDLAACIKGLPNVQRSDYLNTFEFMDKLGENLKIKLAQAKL
GASC1 inh = inhibitors of human demethylase GASC-1 KDM4C | Q9H3R0 | GST-KDM4C 2-372, H3K9me3 peptide, LANCE TR-FRET | inhibition, % at 12.5 µM | actives 0.15% (n = 96,000) | AID 720574;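 active means mean replicate inhibition above about 25%, with at least 55% of replicates also reaching it, limit read from the data, passing the limit was not always enough; inconclusive means only one of those two conditions met; inactive means neither condition met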
Target sequence (Q9H3R0 2-372 limits assumed): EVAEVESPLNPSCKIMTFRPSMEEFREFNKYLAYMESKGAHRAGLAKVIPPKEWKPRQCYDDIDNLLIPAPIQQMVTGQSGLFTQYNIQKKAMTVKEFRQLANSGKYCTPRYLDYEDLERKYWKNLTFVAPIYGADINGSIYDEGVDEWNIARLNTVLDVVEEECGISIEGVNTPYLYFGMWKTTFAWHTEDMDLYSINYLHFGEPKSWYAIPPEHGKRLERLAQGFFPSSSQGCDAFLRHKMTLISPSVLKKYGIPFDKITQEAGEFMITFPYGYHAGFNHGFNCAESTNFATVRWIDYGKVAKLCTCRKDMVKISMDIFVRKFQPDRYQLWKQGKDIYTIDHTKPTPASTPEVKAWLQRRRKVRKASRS
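System: N-terminal GST-fused human GASC-1 (KDM4C) fragment, residues 2-372; amount: enzyme final amount 10 nM; incubation: reaction 30 min RT, detection step 1 h RT; medium: HEPES buffer, pH 7.5, plus ascorbate; technique: LANCE TR-FRET, Eu antibody, ULight-streptavidin, EDTA, ex 340 nm, em 618/671 nm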
T cruzi growth-2 = Trypanosoma cruzi proliferation inhibition; AID 651739; T. cruzi beta-gal in NIH3T3, GalScreen luminescence, 90 h; actives 72% (n = 5,600); inhibition, % at 8.35 µM; shares compounds with T cruzi growth-1;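 active means mean replicate inhibition above about 95% and at least 55% of replicates individually reaching it, limit read from the data; inconclusive means only one of the two criteria is met; inactive means neither criterion is met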
T cruzi growth-3 = inhibitors of T. cruzi proliferation; T. cruzi beta-gal in NIH3T3, GalScreen luminescence, 90 h; inhibition, % at 2.09 µM; actives 21% (n = 5,600); shares compounds with T cruzi growth-1;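 active means mean inhibition above about 95%, with at least 55% of replicates also reaching it, limit read from the data; inconclusive means meets just one of the two conditions; inactive means meets neither condition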;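 further: plate controls were neutral control median for no effect and positive control median for full effect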
NIH3T3 tox = kills mouse NIH/3T3 fibroblasts. shares compounds with T cruzi growth-1. NIH/3T3 viability, CellTiter-Glo ATP luminescence, 90 h. cytotoxicity (signal decrease), % at 8.35 µM. actives 14% (n = 5,600). AID 651742;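 active means mean signal decrease across replicates above about 35% based on untreated-well scatter, with enough replicates individually passing, limit read from the data; inconclusive means no rule stated though some were filed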;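 further: 0% = median of neutral control wells and 100% = median of positive control wells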
3T3 cytotox 2 = kills mouse NIH/3T3 fibroblasts. shares compounds with T cruzi growth-1. NIH/3T3 viability, CellTiter-Glo ATP luminescence, 90 h. inhibition, % at 24.9 µM. actives 56% (n = 5,600);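 active means mean loss of cell viability signal at or above a set limit, and enough replicates individually reaching it; inconclusive means meets only the mean limit or only the replicate share; inactive means meets neither condition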;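 further: 0% = median of neutral control wells and 100% = median of positive control wells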
An asterisk follows results filed as active; ? = inconclusive; / = not tested or not shown.

SMILES | T cruzi growth-1 | IDH1 R132H inh | GASC1 inh | T cruzi growth-2 | T cruzi growth-3 | NIH3T3 tox | 3T3 cytotox 2
Cc1ccc(S(=O)(=O)N(C)C[C@@H]2OCCCC[C@@H](C)Oc3ccc(NS(=O)(=O)c4ccc(Cl)cc4)cc3C(=O)N([C@@H](C)CO)C[C@H]2C)cc1 | 82.3 | / | -0.4 | / | / | / | /
C[C@H]1CCCCO[C@H](CN(C)Cc2ccccc2)[C@@H](C)CN([C@@H](C)CO)C(=O)c2cc(NS(=O)(=O)c3ccc(Cl)cc3)ccc2O1 | 108.5* | / | -0.9 | 101.4* | 53.7 | 5.0 | 104.2*
CCC(=O)NC(c1ccccc1OC)c1c(O)ccc2ccccc12 (stereo not given) | / | 3.0 | / | / | / | / | /
CC(=O)N1CCCCN2[C@H](CO)[C@H](c3ccc(-c4cccc(C)c4)cc3)[C@@H]2C1 | 78.2 | / | -1.1 | / | / | / | /
N#Cc1sc2c(c1OC(=O)c1cccs1)c(=O)n(-c1ccccc1)c(=S)n2-c1ccccc1 | / | 1.2 | / | / | / | / | /
Cc1ccc(C)c(C(Nc2ccccn2)c2ccc3ccc(C)nc3c2O)c1 (stereo not given) | / | 0.1 | / | / | / | / | /
CCCC#Cc1ccc2c(c1)O[C@H](CN(C)Cc1ccccn1)[C@H](C)CN([C@H](C)CO)S2(=O)=O | 45.5 | -0.1 | 0.8 | / | / | / | /
COc1ccc(NC(=O)Cc2nc(-c3ccc(OC)cc3)cs2)cc1 | / | -0.2 | / | / | / | / | /
Cc1cc(C)c(S(=O)(=O)N(C)CC(=O)N2CCC(C(N)=O)CC2)c(C)c1 | / | -0.1 | / | / | / | / | /
O=C(C[C@@H]1C[C@H]2c3cc(NS(=O)(=O)c4ccc(F)cc4)ccc3O[C@H]2[C@@H](CO)O1)NCc1ccc(Oc2ccccc2)cc1 | 114.5* | 0.2 | / | ? | 54.3 | 36.6* | 67.1*
CS(=O)(=O)N(CC(=O)Nc1cccc(Br)c1)c1cc(Cl)c(Cl)cc1Cl | / | 0.2 | / | / | / | / | /
C[C@@H]1CN([C@@H](C)CO)C(=O)c2cc(NC(=O)Nc3ccccc3)ccc2O[C@@H](C)CCCCO[C@@H]1CN(C)Cc1ccc(C(F)(F)F)cc1 | 83.3 | 0.1 | 1.3 | / | / | / | /
Cc1ccc(S(=O)(=O)N(C)C[C@@H]2Oc3cc(-c4cccc(F)c4)ccc3S(=O)(=O)N([C@H](C)CO)C[C@@H]2C)cc1 | 127.1* | / | 0.2 | 105.0* | ? | ? | 42.6*
C/C=C/c1ccc2c(c1)O[C@@H](CN(C)C(=O)Nc1ccc(F)cc1)[C@H](C)CN([C@@H](C)CO)S2(=O)=O | -14.5 | 0.5 | -3.1 | / | / | / | /
C[C@H](CO)N1C[C@H](C)[C@@H](CN(C)Cc2ccc(C(=O)Nc3ccccc3N)cc2)Oc2c(NC(=O)C3CCOCC3)cccc2C1=O | 99.4* | 0.6 | 3.8 | 101.8* | 86.7 | 2.7 | 4.1
C/C=C/c1ccc2c(c1)O[C@H](CN(C)C(=O)Nc1ccc(F)cc1)[C@H](C)CN([C@@H](C)CO)S2(=O)=O | 77.2 | -0.6 | 5.6 | / | / | / | /
CN(C)C(=O)c1ccc(-c2ccc([C@@H]3[C@H](CO)N4CCCCN(C(=O)C5CCCC5)C[C@@H]34)cc2)cc1 | 100.0* | / | / | 86.9 | 85.8 | 7.9 | 14.9
C[C@@H]1CCCCO[C@@H](CN(C)S(=O)(=O)c2ccccc2)[C@H](C)CN([C@H](C)CO)C(=O)c2cc(NC(=O)Nc3ccc(F)cc3)ccc2O1 | 99.4* | / | -3.1 | 107.7* | 87.7 | 20.1 | 11.3
C[C@@H]1CN([C@@H](C)CO)C(=O)c2cc(NC(=O)CCC(F)(F)F)ccc2O[C@@H](C)CCCCO[C@H]1CN(C)Cc1ccc(Cl)c(Cl)c1 | 64.1 | 2.1 | 1.9 | / | / | / | /
C[C@@H]1CN([C@H](C)CO)S(=O)(=O)c2ccc(C#CC3CC3)cc2O[C@@H]1CN(C)CC1CC1 | 104.5 | -0.3 | -2.5 | / | / | / | /
C[C@@H]1CN([C@H](C)CO)C(=O)c2cc(NC(=O)CCC(F)(F)F)ccc2O[C@@H](C)CCCCO[C@H]1CN(C)S(=O)(=O)c1ccc(Cl)cc1 | 57.5 | 2.0 | -0.1 | / | / | / | /
CCCCc1c(-c2ccc(O)cc2)[nH]c2nccnc12 | / | 2.3 | / | / | / | / | /
C[C@@H]1CCCCO[C@@H](CN(C)Cc2ccc(C(=O)Nc3ccccc3N)cc2)[C@@H](C)CN([C@H](C)CO)C(=O)c2cc(NS(=O)(=O)c3cccs3)ccc2O1 | / | / | 0.2 | / | / | / | /
CCS(=O)(=O)N1CCCCN2[C@H](CO)[C@H](c3ccc(C#Cc4ccccc4OC)cc3)[C@H]2C1 | -0.7 | / | 0.1 | / | / | / | /
COc1ccc(NC(=O)N(C)C[C@@H]2Oc3cc(-c4ccncc4)ccc3S(=O)(=O)N([C@@H](C)CO)C[C@@H]2C)cc1 | 48.4 | -4.7 | -0.7 | / | / | / | /
SMILES | T cruzi growth-1 | IDH1 R132H inh | GASC1 inh | T cruzi growth-2 | T cruzi growth-3 | NIH3T3 tox | 3T3 cytotox 2
Cc1ccc2nc(-c3ccc(NC(=O)CS(=O)(=O)Cc4ccccc4)cc3)sc2c1 | / | -0.3 | / | / | / | / | /
C[C@H]1CCCCO[C@H](CN(C)Cc2ccncc2)[C@@H](C)CN([C@@H](C)CO)C(=O)c2cc(N(C)C)ccc2O1 | 14.6 | -0.1 | -0.1 | / | / | / | /
C[C@@H]1CCCCO[C@H](CN(C)C(=O)Nc2ccc(C(F)(F)F)cc2)[C@H](C)CN([C@@H](C)CO)C(=O)c2cc(NC(=O)c3ccccc3)ccc2O1 | 85.9 | -1.2 | 1.6 | / | / | / | /
CN(C)CC(=O)N1CCCCN2[C@@H](CO)[C@@H](c3ccc(-c4cccnc4)cc3)[C@@H]2C1 | ? | / | -0.6 | ? | 29.5 | 3.0 | -0.7
O=c1c2ccccc2nc(-c2cccs2)n1NCc1ccccc1F | / | 1.1 | / | / | / | / | /
CCC(=O)N1CC[C@@H]2[C@H]1c1cc(-c3ccc(C(=O)N(C)C)cc3)ccc1N[C@@H]2CO | 105.1* | / | 1.3 | ? | 52.8 | -0.4 | 14.0
CCCNC(=O)C[C@@H]1C[C@H]2c3cc(NC(=O)CC4CC4)ccc3O[C@H]2[C@@H](CO)O1 | -16.7 | 0.1 | -0.4 | / | / | / | /
CN(C)C(=O)c1cccc(-c2ccc([C@H]3[C@H]4CN(C(=O)C5CCCC5)CCCCN4[C@H]3CO)cc2)c1 | 3.9 | / | / | / | / | / | /
CC1=CC(=O)CC2C1(C)CCC(C)C2(C)CC/C(C)=C\C(=O)O (stereo not given) | / | 3.8 | / | / | / | / | /
COc1cccc(S(=O)(=O)N(C)C[C@@H]2OCc3ccccc3-c3ccccc3C(=O)N([C@@H](C)CO)C[C@@H]2C)c1 | 105.0* | / | 0.0 | 30.3 | -1.4 | -4.3 | 8.1
CCCN1C[C@H](C)[C@H](OC)CN(C)C(=O)c2ccc(NS(=O)(=O)c3cn(C)cn3)cc2OC[C@@H]1C | 28.1 | 0.2 | 0.3 | / | / | / | /
C[C@@H]1CCCCO[C@@H](CN(C)Cc2ccccc2)[C@H](C)CN([C@H](C)CO)C(=O)c2cc(NC(=O)NC3CCCCC3)ccc2O1 | ? | / | -2.6 | 107.0* | 63.2 | 2.6 | 100.2*
C[C@H]1CCCCO[C@@H](CN(C)S(=O)(=O)c2ccc(Cl)cc2)[C@@H](C)CN([C@@H](C)CO)C(=O)c2cc(NC(=O)CCC(F)(F)F)ccc2O1 | 116.7* | / | 0.4 | 109.6* | 73.0 | -20.2 | 15.9
O=C(CC1(O)C(=O)N(Cc2ccc(Cl)cc2)c2ccc(Cl)cc21)c1ccc2c(c1)OCCO2 (stereo not given) | / | -0.2 | / | / | / | / | /
COc1ccccc1C#Cc1ccc2c(c1)O[C@@H](CN(C)Cc1ccncc1)[C@@H](C)CN([C@H](C)CO)S2(=O)=O | 98.0* | -5.4 | -0.6 | 101.8* | 104.0* | -7.6 | -16.0
